Measured values as given in the RNAGym collection of RNA variant scans (doi:10.1002/anie.201605470).

B1: Osa-1-4 twister ribozyme (parent)
chain: CCGCCUAACACUGCCAAUGCCGGUCCCAAGCCCGGAUAAAAGUGGAGGGGGCGG

Variants of: B1
Experiment: self-cleavage, relative activity (ratio to wild type); higher = more cleavage; co-transcriptional
Procedure, shortened: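 For each read, cleavage status was taken from whether upstream sequence was present. The reads came from an Oryza sativa twister ribozyme of 54 nucleotides, whose DNA template was synthesised with 97 % wild-type base and 1 % of each other base at the 48 positions downstream of the cleavage site. The template was transcribed in vitro at 37 °C for 2 h with co-transcriptional self-cleavage, and the RNA was reverse-transcribed using a template-switching oligonucleotide, PCR-amplified and deep-sequenced. Relative activity is the fraction cleaved normalised to wild type.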

First: A39G C11A
Second: A39G C11U
The self-cleavage of the first is lower: 0.62 for the first, 0.93 for the second.

Going from A39G C11G to A39C G35A, the self-cleavage rises from 0.51 to 0.78.

First: A39C G35U
Second: A39C G35C
The self-cleavage of the first is higher: 0.84 for the first, 0.14 for the second.

Compared with A39C G47C, A39C G47A is higher in self-cleavage: 0.06 for the first, 0.08 for the second.

Compared with A39C G47U, A38U G50U is higher in self-cleavage: 0.1 for the first, 1.01 for the second.

First: A38U G50A
Second: A38U G50C
The self-cleavage of the first is lower: 0.64 for the first, 0.99 for the second.

First: A38U G51A
Second: A38U G51U
The self-cleavage of the first is higher: 0.63 for the first, 0.32 for the second.

Compared with A38U G51C, A39C G13U is lower in self-cleavage: 0.09 for the first, 0.03 for the second.

Going from A39C G13C to A39C G13A, the self-cleavage rises from 0.02 to 0.06.

Compared with A39C A8C, A39C A8G is higher in self-cleavage: 0.09 for the first, 0.23 for the second.

First: A39C A8U
Second: A39C U12G
The self-cleavage of the first is lower: 0.1 for the first, 0.11 for the second.

Going from A39C U12A to A39C U12C, the self-cleavage falls from 0.44 to 0.11.

Going from A38U C9U to A38U C9A, the self-cleavage falls from 0.74 to 0.42.

First: A38U C9G
Second: A38U G42A
The self-cleavage of the first is higher: 0.84 for the first, 0.6 for the second.

Going from A38U G42U to A38U G42C, the self-cleavage rises from 0.08 to 0.17.

First: A39C C52U
Second: A39C C52G
The self-cleavage of the first is higher: 1.06 for the first, 0.96 for the second.

Compared with A39C C52A, A39C A7G is lower in self-cleavage: 1 for the first, 0.12 for the second.

A39C A7U and A39C A7C are the same in self-cleavage: 0.06 for the first, 0.06 for the second.

Compared with A38U G22C, A38U G22A is higher in self-cleavage: 0.08 for the first, 1 for the second.

Compared with A38U G22U, A38U U18A is higher in self-cleavage: 0.89 for the first, 0.92 for the second.

Compared with A38U U18C, A38U U18G is lower in self-cleavage: 0.93 for the first, 0.85 for the second.

Compared with A38G G49A, A38G G49C is lower in self-cleavage: 0.13 for the first, 0.08 for the second.

Compared with A38G G49U, A39C G22A is higher in self-cleavage: 0.13 for the first, 0.78 for the second.

Compared with A39C G22U, A39C G22C is lower in self-cleavage: 0.41 for the first, 0.05 for the second.

First: A39G A41C
Second: A39G A41U
The self-cleavage of the first is lower: 0.6 for the first, 0.95 for the second.

Going from A39G A41G to A38G G35U, the self-cleavage rises from 0.46 to 0.86.

Going from A38G G35C to A38G G35A, the self-cleavage rises from 0.26 to 0.83.

Compared with A38G U43G, A38G U43C is lower in self-cleavage: 0.62 for the first, 0.35 for the second.

A38G U43A and A38U G44U are the same in self-cleavage: 0.89 for the first, 0.89 for the second.

Compared with A38U G44C, A38U G44A is lower in self-cleavage: 0.96 for the first, 0.92 for the second.

Going from A38G G53U to A38G G53A, the self-cleavage rises from 0.31 to 0.8.

Going from A38G G53C to A38U A46G, the self-cleavage falls from 0.09 to 0.05.

First: A38U A46U
Second: A38U A46C
The self-cleavage of the first is higher: 0.07 for the first, 0.06 for the second.

Going from A39C C20G to A39C C20U, the self-cleavage rises from 0.1 to 0.94.

Going from A39C C20A to A39C C15G, the self-cleavage falls from 0.87 to 0.16.

First: A39C C15A
Second: A39C C15U
The self-cleavage of the first is lower: 0.23 for the first, 0.57 for the second.

First: A39C G45C
Second: A39C G45A
The self-cleavage of the first is lower: 0.05 for the first, 0.08 for the second.

Going from A39C G45U to A38U G30C, the self-cleavage falls from 0.06 to 0.04.

A38U G30A and A38U G30U are the same in self-cleavage: 0.04 for the first, 0.04 for the second.

Going from A39C G53A to A39C G53C, the self-cleavage falls from 0.37 to 0.06.

Compared with A39C G53U, A38U A40C is lower in self-cleavage: 0.12 for the first, 0.06 for the second.

Compared with A38U A40G, A38U A40U is lower in self-cleavage: 0.64 for the first, 0.55 for the second.

Compared with A38U U43A, A38U U43G is lower in self-cleavage: 0.95 for the first, 0.47 for the second.

Compared with A38U U43C, A39C G54C is higher in self-cleavage: 0.39 for the first, 0.6 for the second.

Going from A39C G54U to A39C G54A, the self-cleavage falls from 0.65 to 0.62.

First: A39C
Second: A39G
The self-cleavage of the first is lower: 0.99 for the first, 1 for the second.

First: A39C A46U
Second: A39C A46C
The self-cleavage of the first is higher: 0.07 for the first, 0.04 for the second.

Compared with A39C A46G, A39C G19C is higher in self-cleavage: 0.05 for the first, 0.06 for the second.

First: A39C G19U
Second: A39C G19A
The self-cleavage of the first is lower: 0.11 for the first, 0.28 for the second.

First: A38G G48U
Second: A38G G48A
The self-cleavage of the first is lower: 0.07 for the first, 0.11 for the second.

First: A38G G48C
Second: A39C A41C
The self-cleavage of the first is lower: 0.1 for the first, 0.37 for the second.

Compared with A39C A41G, A39C A41U is higher in self-cleavage: 0.23 for the first, 0.96 for the second.

Compared with A39C C14G, A39C C14U is higher in self-cleavage: 0.05 for the first, 0.11 for the second.

Compared with A39C C14A, A38U A8C is higher in self-cleavage: 0.08 for the first, 0.09 for the second.

Compared with A38U A8U, A38U A8G is higher in self-cleavage: 0.25 for the first, 0.52 for the second.

First: A39G C14G
Second: A39G C14U
The self-cleavage of the first is higher: 0.12 for the first, 0.11 for the second.

First: A39G C14A
Second: A39G C21U
The self-cleavage of the first is lower: 0.08 for the first, 1.01 for the second.

Compared with A39G C21A, A39G C21G is lower in self-cleavage: 0.55 for the first, 0.08 for the second.

A39C G48C and A39C G48U are the same in self-cleavage: 0.05 for the first, 0.05 for the second.

Going from A39C G48A to A39C U18G, the self-cleavage rises from 0.06 to 0.83.

First: A39C U18C
Second: A39C U18A
The self-cleavage of the first is higher: 0.96 for the first, 0.93 for the second.

Going from A38U C27G to A38U C27U, the self-cleavage rises from 0.08 to 0.15.

Compared with A38U C27A, A38G U24G is lower in self-cleavage: 0.14 for the first, 0.03 for the second.

Going from A38G U24C to A38G U24A, the self-cleavage falls from 0.32 to 0.16.

Compared with A38G G47A, A38G G47C is lower in self-cleavage: 0.19 for the first, 0.08 for the second.

Compared with A38G G47U, A39C C27A is lower in self-cleavage: 0.17 for the first, 0.11 for the second.

First: A39C C27U
Second: A39C C27G
The self-cleavage of the first is higher: 0.09 for the first, 0.06 for the second.

Compared with A39G C9U, A39G C9G is lower in self-cleavage: 0.73 for the first, 0.66 for the second.

Compared with A39G C9A, A39G A40U is lower in self-cleavage: 0.39 for the first, 0.16 for the second.

Going from A39G A40G to A39G A40C, the self-cleavage falls from 0.36 to 0.05.

First: A38U C25U
Second: A38U C25A
The self-cleavage of the first is higher: 0.9 for the first, 0.07 for the second.

Going from A38U C25G to A39C U43C, the self-cleavage rises from 0.09 to 0.16.

First: A39C U43G
Second: A39C U43A
The self-cleavage of the first is lower: 0.16 for the first, 0.33 for the second.

Compared with A38G G45A, A38G G45C is lower in self-cleavage: 0.26 for the first, 0.07 for the second.

Going from A38G G45U to A39C G44C, the self-cleavage rises from 0.09 to 0.93.

Compared with A39C G44U, A39C G44A is lower in self-cleavage: 0.88 for the first, 0.71 for the second.

Compared with A39C G51A, A39C G51U is lower in self-cleavage: 0.53 for the first, 0.21 for the second.

First: A39C G51C
Second: A38U C20U
The self-cleavage of the first is lower: 0.05 for the first, 0.98 for the second.

Compared with A38U C20A, A38U C20G is lower in self-cleavage: 0.82 for the first, 0.15 for the second.

Going from A38G G34C to A38G G34U, the self-cleavage rises from 0.59 to 0.74.

Compared with A38G G34A, A38G G44C is higher in self-cleavage: 0.84 for the first, 0.98 for the second.

Compared with A38G G44A, A38G G44U is higher in self-cleavage: 0.93 for the first, 0.95 for the second.

Going from A38U C14A to A38U C14U, the self-cleavage rises from 0.07 to 0.22.

In the case of A38U C14G, the self-cleavage is reported as 0.11.
